Measurements reported in ChEMBL document CHEMBL5653631, “A Potent and Selective ULK1 Inhibitor Suppresses Autophagy and Sensitizes Cancer Cells to Nutrient Stress” (iScience, 2018).
Each block holds one compound with its values, some of them ahead of it.

Columns and labels:
[1] = target: Mitogen-activated protein kinase 14 (Homo sapiens) (UniProt Q16539); assay: Inhibition of human recombinant p38alpha at 500 nM in presence of ATP by radiometric assay relative to control
[2] = target: T1, Inhibitor of nuclear factor kappa-B kinase subunit beta (Homo sapiens) (UniProt O14920); assay: Inhibition of human recombinant IKKb at 500 nM related to control ULK1
T1 sequence (whole entry): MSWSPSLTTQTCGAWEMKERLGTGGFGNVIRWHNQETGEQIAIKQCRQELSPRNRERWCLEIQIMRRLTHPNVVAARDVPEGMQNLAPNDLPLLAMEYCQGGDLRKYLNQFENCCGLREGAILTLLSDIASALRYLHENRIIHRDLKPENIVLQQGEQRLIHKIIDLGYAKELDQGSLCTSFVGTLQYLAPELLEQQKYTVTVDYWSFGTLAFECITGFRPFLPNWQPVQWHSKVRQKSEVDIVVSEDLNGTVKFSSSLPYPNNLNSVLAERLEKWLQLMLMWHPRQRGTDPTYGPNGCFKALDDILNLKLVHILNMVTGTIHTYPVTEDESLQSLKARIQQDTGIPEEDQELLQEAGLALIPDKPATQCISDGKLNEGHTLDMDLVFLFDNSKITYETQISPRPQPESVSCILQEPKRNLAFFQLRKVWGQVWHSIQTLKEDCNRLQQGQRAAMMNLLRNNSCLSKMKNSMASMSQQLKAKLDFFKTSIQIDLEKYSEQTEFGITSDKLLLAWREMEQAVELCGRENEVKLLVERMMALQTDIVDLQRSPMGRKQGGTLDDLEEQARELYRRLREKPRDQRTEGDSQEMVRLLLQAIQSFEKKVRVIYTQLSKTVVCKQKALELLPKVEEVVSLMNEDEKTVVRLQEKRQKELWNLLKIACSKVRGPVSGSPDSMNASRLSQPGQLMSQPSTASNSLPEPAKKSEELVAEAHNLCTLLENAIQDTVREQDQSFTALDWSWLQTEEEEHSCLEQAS

[3] = target: G protein-coupled receptor kinase 5 (Homo sapiens) (UniProt P34947); assay: Inhibition of human recombinant GPRK5 at 500 nM related to control ULK1
[4] = target: Calcium/calmodulin-dependent protein kinase type 1D (Homo sapiens) (UniProt Q8IU85); assay: Inhibition of human recombinant CaMK1d at 500 nM in presence of ATP by radiometric assay relative to control
[5] = target: Epithelial discoidin domain-containing receptor 1 (Homo sapiens) (UniProt Q08345); assay: Inhibition of human recombinant DDR1 at 500 nM in presence of ATP by radiometric assay relative to control
Epithelial discoidin domain-containing receptor 1 (Homo sapiens), sequence (Q08345 whole entry, the tested form may be a part): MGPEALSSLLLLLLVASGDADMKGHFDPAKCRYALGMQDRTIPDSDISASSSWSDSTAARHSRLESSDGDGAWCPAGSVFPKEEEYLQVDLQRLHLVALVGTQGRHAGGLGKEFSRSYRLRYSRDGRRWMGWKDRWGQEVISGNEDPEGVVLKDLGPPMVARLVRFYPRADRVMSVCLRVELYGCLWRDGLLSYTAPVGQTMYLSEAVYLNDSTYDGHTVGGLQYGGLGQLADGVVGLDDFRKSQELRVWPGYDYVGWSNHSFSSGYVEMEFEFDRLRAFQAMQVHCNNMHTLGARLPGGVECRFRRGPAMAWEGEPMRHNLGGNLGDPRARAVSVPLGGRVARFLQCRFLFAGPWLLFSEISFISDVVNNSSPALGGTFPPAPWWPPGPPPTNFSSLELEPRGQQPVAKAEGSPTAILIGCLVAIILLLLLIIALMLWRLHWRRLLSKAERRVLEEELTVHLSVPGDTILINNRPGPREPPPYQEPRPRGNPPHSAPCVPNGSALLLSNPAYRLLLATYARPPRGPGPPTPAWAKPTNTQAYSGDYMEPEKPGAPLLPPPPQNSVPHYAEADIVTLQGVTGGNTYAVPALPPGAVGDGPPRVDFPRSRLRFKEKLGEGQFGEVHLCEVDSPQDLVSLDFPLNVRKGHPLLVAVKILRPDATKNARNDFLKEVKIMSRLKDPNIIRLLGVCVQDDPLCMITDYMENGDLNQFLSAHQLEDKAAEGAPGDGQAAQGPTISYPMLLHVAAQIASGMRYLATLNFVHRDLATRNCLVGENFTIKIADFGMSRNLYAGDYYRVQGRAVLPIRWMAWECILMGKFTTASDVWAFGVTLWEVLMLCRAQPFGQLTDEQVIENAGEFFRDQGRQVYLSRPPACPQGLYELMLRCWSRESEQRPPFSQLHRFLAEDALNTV

[6] = target: Rho-associated protein kinase 2 (Homo sapiens) (UniProt O75116); assay: Inhibition of human recombinant ROCK2 at 500 nM in presence of ATP by radiometric assay relative to control
[7] = target: T2, Aurora kinase C (Homo sapiens) (UniProt Q9UQB9); assay: Inhibition of human recombinant AurC at 500 nM related to control ULK1
T2 sequence (whole entry): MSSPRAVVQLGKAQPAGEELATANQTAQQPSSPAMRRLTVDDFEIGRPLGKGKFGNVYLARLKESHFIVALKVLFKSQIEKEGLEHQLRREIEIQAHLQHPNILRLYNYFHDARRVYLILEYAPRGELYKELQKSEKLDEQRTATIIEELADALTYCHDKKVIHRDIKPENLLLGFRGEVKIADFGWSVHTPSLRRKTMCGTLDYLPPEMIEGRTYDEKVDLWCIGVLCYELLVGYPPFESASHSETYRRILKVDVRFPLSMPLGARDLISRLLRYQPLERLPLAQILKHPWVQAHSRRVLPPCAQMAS

[8] = target: Serine/threonine-protein kinase tousled-like 2 (Homo sapiens) (UniProt Q86UE8); assay: Inhibition of human recombinant TLK2 at 500 nM in presence of ATP by radiometric assay relative to control
Serine/threonine-protein kinase tousled-like 2 (Homo sapiens), sequence (Q86UE8 whole entry, looked up): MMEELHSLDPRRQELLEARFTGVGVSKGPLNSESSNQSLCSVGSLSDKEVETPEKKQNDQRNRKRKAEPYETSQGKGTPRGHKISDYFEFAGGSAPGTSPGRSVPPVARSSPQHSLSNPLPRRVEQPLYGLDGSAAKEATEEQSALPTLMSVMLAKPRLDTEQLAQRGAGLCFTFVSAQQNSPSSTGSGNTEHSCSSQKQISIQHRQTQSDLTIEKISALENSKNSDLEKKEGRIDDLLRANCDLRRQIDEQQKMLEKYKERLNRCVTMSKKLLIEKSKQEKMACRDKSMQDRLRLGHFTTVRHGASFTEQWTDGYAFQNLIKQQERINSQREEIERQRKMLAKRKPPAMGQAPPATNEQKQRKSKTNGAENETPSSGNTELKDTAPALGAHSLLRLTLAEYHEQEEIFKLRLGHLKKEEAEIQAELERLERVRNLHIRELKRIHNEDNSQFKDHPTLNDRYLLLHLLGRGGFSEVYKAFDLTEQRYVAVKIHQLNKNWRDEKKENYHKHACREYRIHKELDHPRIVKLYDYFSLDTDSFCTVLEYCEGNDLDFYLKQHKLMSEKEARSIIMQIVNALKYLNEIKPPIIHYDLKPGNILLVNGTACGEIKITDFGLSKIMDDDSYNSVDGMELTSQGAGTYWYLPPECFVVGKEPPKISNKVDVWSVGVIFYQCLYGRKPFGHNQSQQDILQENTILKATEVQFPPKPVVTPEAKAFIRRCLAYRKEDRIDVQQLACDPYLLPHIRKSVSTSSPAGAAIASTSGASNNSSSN

[9] = target: RAC-alpha serine/threonine-protein kinase (Homo sapiens) (UniProt P31749); assay: Inhibition of human recombinant AKT1 at 15 nM related to control ULK1
RAC-alpha serine/threonine-protein kinase (Homo sapiens), sequence (P31749 whole entry): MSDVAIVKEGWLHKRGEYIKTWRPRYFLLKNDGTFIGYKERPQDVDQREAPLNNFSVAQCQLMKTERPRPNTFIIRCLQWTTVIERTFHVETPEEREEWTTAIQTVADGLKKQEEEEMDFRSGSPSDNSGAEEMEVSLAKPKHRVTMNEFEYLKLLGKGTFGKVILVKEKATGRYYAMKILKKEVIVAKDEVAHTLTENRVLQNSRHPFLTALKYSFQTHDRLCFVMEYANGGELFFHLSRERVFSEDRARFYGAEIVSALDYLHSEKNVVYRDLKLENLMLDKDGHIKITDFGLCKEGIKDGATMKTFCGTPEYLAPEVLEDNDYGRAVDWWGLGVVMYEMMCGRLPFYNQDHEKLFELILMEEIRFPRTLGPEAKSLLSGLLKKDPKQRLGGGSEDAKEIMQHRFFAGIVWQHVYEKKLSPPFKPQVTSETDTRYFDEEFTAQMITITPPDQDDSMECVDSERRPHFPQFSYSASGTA

[10] = target: T1, Inhibitor of nuclear factor kappa-B kinase subunit beta (Homo sapiens); assay: Inhibition of human recombinant IKKb at 15 nM related to control ULK1
[11] = target: Serine/threonine-protein kinase SBK1 (Homo sapiens) (UniProt Q52WX2); assay: Inhibition of human recombinant SBK1 at 15 nM in presence of ATP by radiometric assay relative to control
[12] = target: T3, Cytoplasmic tyrosine-protein kinase BMX (Homo sapiens) (UniProt P51813); assay: Inhibition of human recombinant BMX at 15 nM in presence of ATP by radiometric assay relative to control
T3 sequence (whole entry): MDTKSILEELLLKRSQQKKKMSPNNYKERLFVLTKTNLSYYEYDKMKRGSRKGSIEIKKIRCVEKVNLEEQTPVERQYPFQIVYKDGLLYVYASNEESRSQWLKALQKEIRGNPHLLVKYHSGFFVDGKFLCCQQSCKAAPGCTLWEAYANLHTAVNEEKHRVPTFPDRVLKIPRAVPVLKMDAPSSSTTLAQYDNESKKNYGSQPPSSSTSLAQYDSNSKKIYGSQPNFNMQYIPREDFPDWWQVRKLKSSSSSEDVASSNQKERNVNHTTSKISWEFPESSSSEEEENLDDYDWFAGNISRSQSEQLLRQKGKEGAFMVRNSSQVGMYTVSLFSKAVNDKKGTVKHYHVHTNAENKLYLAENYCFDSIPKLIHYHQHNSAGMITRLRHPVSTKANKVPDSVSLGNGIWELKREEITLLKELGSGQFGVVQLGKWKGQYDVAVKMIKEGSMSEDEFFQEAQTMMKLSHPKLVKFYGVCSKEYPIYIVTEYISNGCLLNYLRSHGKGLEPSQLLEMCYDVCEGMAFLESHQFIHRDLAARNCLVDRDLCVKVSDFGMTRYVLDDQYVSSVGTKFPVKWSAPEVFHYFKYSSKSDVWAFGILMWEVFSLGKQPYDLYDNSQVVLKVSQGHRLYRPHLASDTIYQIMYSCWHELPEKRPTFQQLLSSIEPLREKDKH
In short: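 Part of a radiometric in vitro activity panel of 327 recombinant human kinases. Each kinase was tested in duplicate at one inhibitor concentration. Activity remaining was expressed as a percentage of the vehicle control, and percent inhibition was taken as 100 minus that value.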

[13] = target: Serine/threonine-protein kinase MRCK alpha (Homo sapiens) (UniProt Q5VT25); assay: Inhibition of human recombinant MRCKa at 40 nM related to control ULK1
Serine/threonine-protein kinase MRCK alpha (Homo sapiens), sequence (Q5VT25 whole entry): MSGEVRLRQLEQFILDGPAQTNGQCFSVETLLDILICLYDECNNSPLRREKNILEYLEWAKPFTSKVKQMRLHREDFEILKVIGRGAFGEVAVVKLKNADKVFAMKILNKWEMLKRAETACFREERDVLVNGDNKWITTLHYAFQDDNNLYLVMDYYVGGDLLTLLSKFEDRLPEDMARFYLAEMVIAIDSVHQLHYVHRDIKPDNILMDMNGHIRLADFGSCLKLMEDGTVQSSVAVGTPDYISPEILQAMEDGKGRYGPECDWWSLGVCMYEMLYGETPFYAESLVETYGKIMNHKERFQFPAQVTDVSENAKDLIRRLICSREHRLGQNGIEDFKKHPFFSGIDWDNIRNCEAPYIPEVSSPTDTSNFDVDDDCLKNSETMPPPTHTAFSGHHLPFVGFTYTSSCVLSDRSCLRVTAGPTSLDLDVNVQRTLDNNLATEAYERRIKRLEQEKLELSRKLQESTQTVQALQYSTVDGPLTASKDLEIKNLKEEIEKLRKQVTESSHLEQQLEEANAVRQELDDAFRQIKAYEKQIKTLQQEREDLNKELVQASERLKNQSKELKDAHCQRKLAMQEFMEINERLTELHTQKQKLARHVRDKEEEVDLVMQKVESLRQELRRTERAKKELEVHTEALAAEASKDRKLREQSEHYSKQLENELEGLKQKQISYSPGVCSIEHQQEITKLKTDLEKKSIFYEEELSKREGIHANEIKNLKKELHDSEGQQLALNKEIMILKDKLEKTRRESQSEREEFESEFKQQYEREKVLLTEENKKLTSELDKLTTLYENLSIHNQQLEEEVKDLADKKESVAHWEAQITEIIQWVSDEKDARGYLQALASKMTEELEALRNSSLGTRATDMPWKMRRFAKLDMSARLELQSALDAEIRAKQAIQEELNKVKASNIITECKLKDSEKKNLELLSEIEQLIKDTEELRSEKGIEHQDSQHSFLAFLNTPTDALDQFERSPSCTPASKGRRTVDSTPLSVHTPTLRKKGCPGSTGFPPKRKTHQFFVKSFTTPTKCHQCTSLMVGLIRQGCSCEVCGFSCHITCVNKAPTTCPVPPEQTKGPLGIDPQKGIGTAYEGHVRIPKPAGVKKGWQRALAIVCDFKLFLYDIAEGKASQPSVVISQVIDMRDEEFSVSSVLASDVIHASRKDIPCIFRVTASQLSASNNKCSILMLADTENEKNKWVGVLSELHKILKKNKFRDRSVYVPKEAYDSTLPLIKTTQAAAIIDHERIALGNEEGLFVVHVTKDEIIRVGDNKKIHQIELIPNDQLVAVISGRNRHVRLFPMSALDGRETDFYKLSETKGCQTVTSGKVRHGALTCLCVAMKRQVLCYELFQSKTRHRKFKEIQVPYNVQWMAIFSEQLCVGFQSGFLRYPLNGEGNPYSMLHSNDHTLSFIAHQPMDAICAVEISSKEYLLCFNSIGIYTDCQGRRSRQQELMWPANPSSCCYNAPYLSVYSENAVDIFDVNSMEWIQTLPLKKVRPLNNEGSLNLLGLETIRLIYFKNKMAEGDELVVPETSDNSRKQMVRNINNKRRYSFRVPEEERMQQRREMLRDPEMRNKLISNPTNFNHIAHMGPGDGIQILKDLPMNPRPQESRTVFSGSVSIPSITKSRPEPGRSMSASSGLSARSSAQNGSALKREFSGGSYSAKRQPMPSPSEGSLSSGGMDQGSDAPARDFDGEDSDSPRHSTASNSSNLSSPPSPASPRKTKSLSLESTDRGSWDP

[14] = target: Serine/threonine-protein kinase PAK 6 (Homo sapiens) (UniProt Q9NQU5); assay: Inhibition of human recombinant PAK6 at 40 nM related to control ULK1
[15] = target: Casein kinase I isoform gamma-1 (Homo sapiens) (UniProt Q9HCP0); assay: Inhibition of human recombinant CK1g1 at 40 nM related to control ULK1
Casein kinase I isoform gamma-1 (Homo sapiens), sequence (Q9HCP0 whole entry, looked up, canonical isoform): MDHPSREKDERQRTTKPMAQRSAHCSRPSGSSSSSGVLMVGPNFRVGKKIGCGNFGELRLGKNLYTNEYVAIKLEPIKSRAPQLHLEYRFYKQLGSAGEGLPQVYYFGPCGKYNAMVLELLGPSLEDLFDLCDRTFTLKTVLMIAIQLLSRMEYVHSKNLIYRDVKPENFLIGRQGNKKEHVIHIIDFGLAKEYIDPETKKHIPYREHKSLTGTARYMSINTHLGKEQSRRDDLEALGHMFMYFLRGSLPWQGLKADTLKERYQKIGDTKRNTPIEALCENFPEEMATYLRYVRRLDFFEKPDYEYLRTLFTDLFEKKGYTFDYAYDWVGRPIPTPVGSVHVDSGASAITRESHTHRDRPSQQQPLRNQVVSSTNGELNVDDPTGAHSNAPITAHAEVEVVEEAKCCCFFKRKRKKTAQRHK

[16] = target: Dual specificity protein kinase CLK3 (Homo sapiens) (UniProt P49761); assay: Inhibition of human recombinant CLK3 at 40 nM related to control ULK1
Dual specificity protein kinase CLK3 (Homo sapiens), sequence (P49761 whole entry, looked up): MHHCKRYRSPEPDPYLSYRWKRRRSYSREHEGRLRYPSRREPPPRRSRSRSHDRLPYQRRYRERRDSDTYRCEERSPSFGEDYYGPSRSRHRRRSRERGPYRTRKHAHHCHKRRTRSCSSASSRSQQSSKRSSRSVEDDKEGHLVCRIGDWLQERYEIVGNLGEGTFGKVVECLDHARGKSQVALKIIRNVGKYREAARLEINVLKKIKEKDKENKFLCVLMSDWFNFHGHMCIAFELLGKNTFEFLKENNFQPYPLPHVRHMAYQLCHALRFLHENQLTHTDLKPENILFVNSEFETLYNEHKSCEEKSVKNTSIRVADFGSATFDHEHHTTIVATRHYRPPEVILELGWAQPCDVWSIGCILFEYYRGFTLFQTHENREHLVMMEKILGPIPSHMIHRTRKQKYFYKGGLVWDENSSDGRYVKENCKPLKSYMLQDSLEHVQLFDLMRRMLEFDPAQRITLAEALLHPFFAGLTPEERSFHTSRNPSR

- inhibition [1]: 5%
- fold change (FC) [2]: 0.03
- fold change (FC) [3]: 0.01
- inhibition [4]: 5%
- inhibition [5]: 47%
- inhibition [6]: 0%
- fold change (FC) [7]: 0.99
- inhibition [8]: 0%
Compound: CNC(=O)c1ccccc1Oc1nc(Nc2cc(OC)c(OC)c(OC)c2)ncc1Br

- fold change (FC) [9]: 0
- fold change (FC) [10]: 0
- inhibition [11]: 5%
- inhibition [12]: 6%
Compound: CC(C)[C@H](NC(=O)c1cc(-c2cnn3cc(-c4ccc(OCCN5CCCCC5)cc4)cnc23)cs1)C(F)(F)F

- fold change (FC) [13]: 0.03
- fold change (FC) [14]: 0.1
- fold change (FC) [15]: 0
- fold change (FC) [16]: 0
Compound: O=C(N[C@@H](C1CC1)C(F)(F)F)c1cc(-c2cnn3cc(-c4ccc(F)cc4)cnc23)cs1
